Results reported in ChEMBL document CHEMBL3352331, “Anti-respiratory syncytial virus prenylated dihydroquinolone derivatives from the gorgonian-derived fungus Aspergillus sp. XS-20090B15” (J Nat Prod, 2014).

Legend:
[1] = tested on: Respiratory syncytial virus; assay: Antiviral activity against Respiratory syncytial virus infected in human Hep2 cells assessed as inhibition of virus-induced cytopathic effect after 72 hrs by XTT assay; type: functional, organism-based; details: HEp-2, 72 h
Summary of the method: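 RSV-induced cytopathic effect inhibition in Hep-2 (human laryngeal carcinoma) cells, run by an established CPE-inhibition procedure. Ribavirin served as the positive control. Values are the mean of three replicate determinations.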

[2] = Therapeutic index, ratio of TC50 for human Hep2 cells to IC50 for Respiratory syncytial virus; type: cell-based, HEp-2; details: read-out: TI
[3] = Cytotoxicity against human Hep2 cells after 48 hrs; type: cell-based, HEp-2; details: read-out: TC50

## CN[C@H](C(=O)O[C@@H]1CC[C@@](C)(/C=C/c2ccc3c(c2O)[C@@](O)(c2ccccc2)[C@H](OC)C(=O)N3)C[C@@H]1C)C(C)C
[1]
  IC50: > 50 µM

## CN[C@H](C(=O)O[C@@H]1CC[C@@](C)(/C=C/c2ccc3c(c2O)[C@@](O)(c2ccccc2)[C@H](OC)C(=O)N3)C[C@H]1C)C(C)C
[1]
  IC50: 0.042 µM
[2]
  selectivity ratio: 520
[3]
  CC50 at 48 h: 22 µM

## CO[C@@H]1C(=O)Nc2ccc(/C=C/[C@]3(C)CCC(=O)[C@H](C)C3)c(O)c2[C@@]1(O)c1ccccc1
[1]
  IC50: 6.6 µM
[2]
  selectivity ratio: 4
[3]
  CC50 at 48 h: 27 µM

## CO[C@@H]1C(=O)Nc2ccc(/C=C/[C@]3(C)CCC(=O)[C@@H](C)C3)c(O)c2[C@@]1(O)c1ccccc1 [AFLAQUINOLONE A]
[1]
  IC50: > 50 µM

## NC(=O)c1ncn([C@@H]2O[C@H](CO)[C@@H](O)[C@H]2O)n1 [RIBAVIRIN]
[1]
  IC50: 20 µM
[2]
  selectivity ratio: > 150
[3]
  CC50 at 48 h: > 3000 µM
